Measured values taken from ChEMBL document CHEMBL4043283, “Discovery and Preclinical Development of IIIM-290, an Orally Active Potent Cyclin-Dependent Kinase Inhibitor” (J Med Chem, 2018).

Key:
[1] = molecular target: CDK2/Cyclin A2 (Homo sapiens) (UniProt P24941+P20248); test: Inhibition of CDK2/cyclin A (unknown origin) at 0.5 uM using histone H1 as substrate after 30 mins in presence of [33P]-gamma-ATP by filter binding assay relative to control; type: protein-complex assay
[2] = molecular target: CDK9/cyclin T1 (Homo sapiens) (UniProt O60563+P50750); test: Inhibition of CDK9/cyclin T1 (unknown origin) at 0.5 uM using YSPTSPSYSPTSPSYSPTSPKKK as substrate after 30 mins in presence of [33P]-gamma-ATP by filter binding assay relative to control; type: protein-complex assay
[3] = test system: HL-60; test: Growth inhibition of human HL60 cells at 10 uM after 48 hrs by MTT assay relative to control; type: functional; conditions: HL-60, 48 h, read-out: GI
Procedure, shortened: (§1)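 Single-concentration primary screen at 10 μM by MTT assay. Cells were NCI-sourced cancer lines grown in appropriate medium at 37 °C, 95% humidity, 5% CO2. Growth inhibition is expressed relative to control.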

[4] = test system: PC-3; test: Growth inhibition of human PC3 cells at 10 uM after 48 hrs by MTT assay relative to control; type: functional; conditions: PC-3, 48 h, read-out: GI; procedure, shortened: as §1
[5] = test system: MIA PaCa-2; test: Growth inhibition of human MIAPaCa2 cells at 10 uM after 48 hrs by MTT assay relative to control; type: functional; conditions: MIA PaCa-2, 48 h, read-out: GI; procedure, shortened: as §1
[6] = test system: MCF7; test: Growth inhibition of human MCF7 cells at 10 uM after 48 hrs by MTT assay relative to control; type: functional; conditions: MCF7, 48 h, read-out: GI; procedure, shortened: as §1
[7] = test system: Caco-2; test: Growth inhibition of human Caco2 cells at 10 uM after 48 hrs by MTT assay relative to control; type: functional; conditions: Caco-2, 48 h, read-out: GI; procedure, shortened: as §1

Row | SMILES | inhibition [1] | inhibition [2] | inhibition of growth at 10 µM [3] | inhibition of growth at 10 µM [4] | inhibition of growth at 10 µM [5] | inhibition of growth at 10 µM [6] | inhibition of growth at 10 µM [7]
1 | Cc1cc(=O)c2c(O)cc(OCc3ccccc3)c([C@H]3CCN(C)C[C@H]3O)c2o1 | 10% | 0% | 24% | 41% | 14% | 1% | 18%
2 | Cc1oc2c([C@H]3CCN(C)C[C@H]3O)c(O)cc(O)c2c(=O)c1C(O)c1ccc(F)c(Br)c1 (some centres undefined) | 2% | 2% | 25% | 72% | 9% | 14% | 6%
3 | Cc1oc2c([C@H]3CCN(C)C[C@H]3O)c(O)cc(O)c2c(=O)c1C(O)c1ccc(Cl)cc1 (some centres undefined) | 0% | 0% | 2% | 41% | 15% | 6% | 3%
4 | COc1ccc(COc2cc(O)c3c(=O)cc(C)oc3c2[C@H]2CCN(C)C[C@H]2O)cc1 | 10% | 0% | 23% | 35% | 15% | 16% | 8%
5 | Cc1cc(=O)c2c(O)c(CN3CCC(Cc4ccccc4)CC3)c(O)c([C@H]3CCN(C)C[C@H]3O)c2o1 | 4% | 0% | 28% | 16% | 18% | 17% | 21%
6 | Cc1oc2c([C@H]3CCN(C)C[C@H]3O)c(O)cc(O)c2c(=O)c1C(O)c1ccc(F)cc1 (some centres undefined) | 13% | 13% | 30% | 0% | 17% | 9% | 11%
7 | Cc1cc(=O)c2c(O)c(CN(C(C)C)C(C)C)c(O)c([C@H]3CCN(C)C[C@H]3O)c2o1 | 1% | 12% | 21% | 0% | 11% | 33% | 22%
8 | Cc1cc(=O)c2c(O)cc(OCc3ccc([N+](=O)[O-])cc3)c([C@H]3CCN(C)C[C@H]3O)c2o1 | 0% | 5% | 14% | 23% | 12% | 39% | 14%
9 | Cc1cc(=O)c2c(O)cc(OCc3ccc(Br)cc3)c([C@H]3CCN(C)C[C@H]3O)c2o1 | 0% | 0% | 27% | 17% | 13% | 14% | 13%
10 | Cc1cc(=O)c2c(O)c(CN3CCCCC3)c(O)c([C@H]3CCN(C)C[C@H]3O)c2o1 | 10% | 10% | 32% | 14% | 14% | 15% | 22%
11 | Cc1cc(=O)c2c(O)cc(OCc3ccccc3Br)c([C@H]3CCN(C)C[C@H]3O)c2o1 | 6% | 0% | 3% | 32% | 30% | 45% | 35%
12 | CCOc1ccc(Br)c(C(O)c2c(C)oc3c([C@H]4CCN(C)C[C@H]4O)c(O)cc(O)c3c2=O)c1 (some centres undefined) | 0% | 2% | 2% | 0% | 4% | 9% | 5%
13 | Cc1cc(=O)c2c(O)c(CN3CCC(c4ccccc4)CC3)c(O)c([C@H]3CCN(C)C[C@H]3O)c2o1 | 0% | 6% | 26% | 22% | 16% | 23% | 21%
14 | Cc1cc(=O)c2c(O)c(CN3CCCC3C(=O)O)c(O)c([C@H]3CCN(C)C[C@H]3O)c2o1 (some centres undefined) | 17% | 0% | 16% | 0% | 10% | 21% | 30%
15 | Cc1oc2c([C@H]3CCN(C)C[C@H]3O)c(O)cc(O)c2c(=O)c1C(O)c1csc([N+](=O)[O-])c1 (some centres undefined) | 7% | 0% | 45% | 0% | 41% | 20% | 3%
16 | Cc1cc(=O)c2c(O)c(CN3CCOCC3)c(O)c([C@H]3CCN(C)C[C@H]3O)c2o1 | 0% | 0% | 8% | 21% | 4% | 22% | 11%
17 | CCN(CC)Cc1c(O)c([C@H]2CCN(C)C[C@H]2O)c2oc(C)cc(=O)c2c1O | 0% | 4% | 47% | 2% | 27% | 24% | 17%
18 | COc1ccc(C(O)c2c(C)oc3c([C@H]4CCN(C)C[C@H]4O)c(O)cc(O)c3c2=O)cc1Br (some centres undefined) | 3% | 0% | 23% | 0% | 3% | 41% | 0%
19 | Cc1cc(=O)c2c(O)c(CN3CCC(N4CCCCC4)CC3)c(O)c([C@H]3CCN(C)C[C@H]3O)c2o1 | 10% | 5% | 34% | 17% | 23% | 25% | 31%
20 | Cc1oc2c([C@H]3CCN(C)C[C@H]3O)c(O)cc(O)c2c(=O)c1C(O)c1ccccc1Br (some centres undefined) | 0% | 29% | 52% | 45% | 10% | 21% | 7%
21 | Cc1cc(=O)c2c(O)cc(OC/C=C/c3ccccc3)c([C@H]3CCN(C)C[C@H]3O)c2o1 | 7% | 8% | 21% | 18% | 11% | 7% | 9%
22 | Cc1oc2c([C@H]3CCN(C)C[C@H]3O)c(O)cc(O)c2c(=O)c1C(O)c1cccc(Cl)c1Cl (some centres undefined) | 0% | 0% | 12% | 20% | 2% | 7% | 3%
